Results pooled from the literature.
Protocols differ between the studies behind these lines.
Target: G protein-coupled receptor kinase 3 (GRK3, Homo sapiens, UniProt P35626)
One construct used (P35626 1-688): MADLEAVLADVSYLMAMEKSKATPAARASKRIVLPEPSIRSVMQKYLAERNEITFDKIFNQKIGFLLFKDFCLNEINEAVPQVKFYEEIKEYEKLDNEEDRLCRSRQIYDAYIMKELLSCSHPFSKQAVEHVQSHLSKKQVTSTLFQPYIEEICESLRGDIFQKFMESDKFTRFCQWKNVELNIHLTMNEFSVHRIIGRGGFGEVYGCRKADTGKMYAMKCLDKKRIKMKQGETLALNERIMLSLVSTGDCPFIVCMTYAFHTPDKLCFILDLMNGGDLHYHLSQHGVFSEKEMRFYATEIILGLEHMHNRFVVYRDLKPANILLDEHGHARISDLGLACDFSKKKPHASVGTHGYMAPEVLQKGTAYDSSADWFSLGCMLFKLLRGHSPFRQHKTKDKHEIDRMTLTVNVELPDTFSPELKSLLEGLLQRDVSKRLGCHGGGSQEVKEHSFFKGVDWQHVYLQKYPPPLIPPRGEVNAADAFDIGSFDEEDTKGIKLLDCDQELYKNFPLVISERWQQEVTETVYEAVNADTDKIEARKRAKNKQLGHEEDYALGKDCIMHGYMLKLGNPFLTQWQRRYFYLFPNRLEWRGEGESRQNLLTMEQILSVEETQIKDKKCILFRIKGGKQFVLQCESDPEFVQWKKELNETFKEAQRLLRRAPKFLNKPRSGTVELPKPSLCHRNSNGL

SMILES	read-out	action	method	tested at	endpoint	result
CS(=O)(=O)N1CCCC(NC(=O)[C@H](CCC2CCCCC2)NC(=O)c2ccc(CNc3ncnc4c3nnn4-c3ccccc3)cc2)C1 (some centres unmarked)	cell-free assay		competition with immobilised ligand	0.1 µM	remaining binding	100%
Cn1c2c(Cl)c(Cl)ccc2c2cc(N)[nH]c(=O)c21	thermal stability		DSF	10 µM	ΔTm	0 °C
NS(=O)(=O)c1cc(NC(=O)Cc2ccccc2)ccc1Oc1cccc(Cl)c1	cell-free assay		competition with immobilised ligand	1 µM	remaining binding	100%
COc1cc2ncnc(Nc3ccc(Oc4ccccc4)cc3C)c2cc1OC	enzyme activity	inhibitor		1 µM	inhibition	1%
N#CCCc1ccc2c(c1)-c1[nH]c3ccc([N+](=O)[O-])cc3c1CC(=O)N2	cell-free assay			0.5 µM	remaining signal	97.1%
COc1ccc2cc(OCC3(C(=O)O)CN(C(=O)c4ccc(F)cc4)C3)ccc2c1	cell-free assay		competition with immobilised ligand	1 µM	remaining binding	67%
Cc1sc(C(=O)NC2COC2)cc1-n1cc(NC(=O)Nc2c(F)cccc2Cl)cn1	enzyme activity	inhibitor		10 µM	remaining activity	107%
CC(C)(C)c1nc(-c2cccc(NS(=O)(=O)c3c(F)cccc3F)c2F)c(-c2ccnc(N)n2)s1	enzyme activity	inhibitor	radiometric	1 µM	remaining activity	86%
Cn1c2c(c3ccc(Cl)c(Cl)c31)C(C#N)C1(CCCCC1)NC2=O (racemic)	thermal stability		DSF	10 µM	ΔTm	0.4 °C
CN(c1ccnc(CNc2nc(Nc3ccc4c(c3)CC(=O)N4)ncc2C(F)(F)F)n1)S(C)(=O)=O	cell-free assay		competition with immobilised ligand	1 µM	remaining binding	91%
CCCS(=O)(=O)Nc1ccc(F)c(C(=O)c2c[nH]c3ncc(-c4ccc(Cl)cc4)cc23)c1F	enzyme activity	inhibitor		1 µM	inhibition	< 10%
CCN1CCC2(CC1)NC(=O)c1c(c3ccc(Cl)c(Cl)c3n1C)C2C#N (racemic)	thermal stability		DSF	10 µM	ΔTm	0.8 °C
O=C(O)[C@H]1[C@H](Cn2nnc3ccccc3c2=O)CC[C@@H]1C(=O)c1ccc(OCCC2CCOCC2)cc1	cell-free assay		competition with immobilised ligand	1 µM	remaining binding	100%
Cn1c2c(c3ccc(Cl)c(Cl)c31)C(C#N)C1(CCNCC1)NC2=O (racemic)	thermal stability		DSF	10 µM	ΔTm	1.1 °C
O=C1Nc2ccc(Cl)cc2C1=Cc1cc(Cl)c(O)c(Cl)c1	cell-free assay			0.5 µM	remaining signal	102%
COc1ccc2c(c1)O[C@@H](c1ccc(OC)c(OC)c1)C[C@H]2NC(=O)C1(c2ccc3c(c2)OC(F)(F)O3)CC1	cell-free assay		competition with immobilised ligand	1 µM	remaining binding	75%
Cn1c2c(c3ccc(Cl)c(Cl)c31)C(C#N)C1(CCCC1)NC2=O (centres unmarked)	thermal stability		DSF	10 µM	ΔTm	-0.1 °C
Cc1ccc(C(=O)NCc2ccsc2)cc1C#Cc1cn(C(C)C)c2ncnc(N)c12	enzyme activity	inhibitor		1 µM	activity vs control	105%
Cn1c2c(c3ccccc31)C(C#N)C(C)(C)NC2=O (centres unmarked)	thermal stability		DSF	10 µM	ΔTm	0.2 °C
COc1cc(Cl)c(C(=O)N[C@@H](CN[C@H]2CC[C@@H](N)CC2)Cc2ccc(C#N)cc2)cc1-c1ccc(CN[C@H](C)c2ccc(C)cc2)o1	enzyme activity	inhibitor		1 µM	remaining activity	99%
